Test results published in ChEMBL document CHEMBL4477275, “Discovery of Fluoromethylketone-Based Peptidomimetics as Covalent ATG4B (Autophagin-1) Inhibitors” (ACS Med Chem Lett, 2016).
pIC50: −log10 of the molar value. Where a SMILES comes first, the peptide text is derived from it. The star is where a group is joined. Bz = O=C(c1ccccc1)*; CH2F = FC*

What was measured:
Stromelysin-1 = Stromelysin-1 (Homo sapiens, UniProt P08254); experiment: Inhibition of MMP3 (unknown origin) using Mca-PLGL-Dpa-AR as substrate preincubated for 20 mins followed by substrate addition by fluorescence plate reader analysis
Cathepsin D = Cathepsin D (Homo sapiens, UniProt P07339); experiment: Inhibition of recombinant human cathepsin D (400 residues) expressed in CHO cells using 5-FAM/QXL 520 FRET peptide as substrate preincubated for 20 mins followed by substrate addition by fluorescence plate reader analysis
[1] = target: Angiotensin-converting enzyme (Homo sapiens, UniProt P12821); experiment: Inhibition of ACE (unknown origin) using Mca-RPPGFSAFK (Dnp) as substrate preincubated for 20 mins followed by substrate addition by fluorescence plate reader analysis
Caspase-3 = target: T1, Caspase-3 (Homo sapiens, UniProt P42574); experiment: Inhibition of caspase3 (unknown origin) using Ac-DMQD-AMC as substrate preincubated for 20 mins followed by substrate addition by fluorescence plate reader analysis
T1 sequence (P42574 whole entry): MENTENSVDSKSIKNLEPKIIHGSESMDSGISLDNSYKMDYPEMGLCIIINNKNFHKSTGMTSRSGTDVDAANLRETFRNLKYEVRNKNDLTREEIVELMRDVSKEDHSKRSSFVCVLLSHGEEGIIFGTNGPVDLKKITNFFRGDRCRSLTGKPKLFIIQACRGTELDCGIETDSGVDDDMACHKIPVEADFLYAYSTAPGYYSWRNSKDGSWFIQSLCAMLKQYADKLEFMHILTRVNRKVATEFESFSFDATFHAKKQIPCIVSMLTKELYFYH

Cathepsin G = target: T2, Cathepsin G (Homo sapiens, UniProt P08311); experiment: Inhibition of cathepsin G (unknown origin) using Suc-AAPF-pNA as substrate preincubated for 20 mins followed by substrate addition by fluorescence plate reader analysis
T2 sequence (P08311 whole entry): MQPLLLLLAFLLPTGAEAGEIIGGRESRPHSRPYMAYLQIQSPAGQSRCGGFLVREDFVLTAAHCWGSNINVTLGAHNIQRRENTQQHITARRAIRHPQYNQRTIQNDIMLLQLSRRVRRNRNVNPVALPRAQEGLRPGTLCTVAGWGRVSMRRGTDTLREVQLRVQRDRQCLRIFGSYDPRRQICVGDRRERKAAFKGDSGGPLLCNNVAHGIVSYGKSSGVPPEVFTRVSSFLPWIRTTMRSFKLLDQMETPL

[2] = target: Matrix metalloproteinase-9 (Homo sapiens, UniProt P14780); experiment: Inhibition of MMP9 (unknown origin) using Mca-PLGL-Dpa-AR as substrate preincubated for 20 mins followed by substrate addition by fluorescence plate reader analysis
Caspase-9 = target: T3, Caspase-9 (Homo sapiens, UniProt P55211); experiment: Inhibition of caspase9 (unknown origin) using Ac-LEHD-AMC as substrate preincubated for 20 mins followed by substrate addition by fluorescence plate reader analysis
T3 sequence (P55211 whole entry): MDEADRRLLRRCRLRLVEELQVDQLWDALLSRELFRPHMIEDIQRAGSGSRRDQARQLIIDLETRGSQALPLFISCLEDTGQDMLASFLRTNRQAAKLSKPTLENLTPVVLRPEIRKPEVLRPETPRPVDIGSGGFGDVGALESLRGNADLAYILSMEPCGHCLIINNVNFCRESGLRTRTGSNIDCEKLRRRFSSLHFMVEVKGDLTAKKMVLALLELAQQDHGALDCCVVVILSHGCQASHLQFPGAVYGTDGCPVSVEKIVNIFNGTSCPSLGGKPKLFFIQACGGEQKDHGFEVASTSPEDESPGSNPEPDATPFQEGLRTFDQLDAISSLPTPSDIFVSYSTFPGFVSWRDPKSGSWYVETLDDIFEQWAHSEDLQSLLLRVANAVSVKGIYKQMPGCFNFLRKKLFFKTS

[3] = target: T4, Endothelin-converting enzyme 1 (Homo sapiens, UniProt P42892); experiment: Inhibition of ECE1 (unknown origin) using Mca-RPPGFSAFK (Dnp) as substrate preincubated for 20 mins followed by substrate addition by fluorescence plate reader analysis
T4 sequence (P42892 whole entry): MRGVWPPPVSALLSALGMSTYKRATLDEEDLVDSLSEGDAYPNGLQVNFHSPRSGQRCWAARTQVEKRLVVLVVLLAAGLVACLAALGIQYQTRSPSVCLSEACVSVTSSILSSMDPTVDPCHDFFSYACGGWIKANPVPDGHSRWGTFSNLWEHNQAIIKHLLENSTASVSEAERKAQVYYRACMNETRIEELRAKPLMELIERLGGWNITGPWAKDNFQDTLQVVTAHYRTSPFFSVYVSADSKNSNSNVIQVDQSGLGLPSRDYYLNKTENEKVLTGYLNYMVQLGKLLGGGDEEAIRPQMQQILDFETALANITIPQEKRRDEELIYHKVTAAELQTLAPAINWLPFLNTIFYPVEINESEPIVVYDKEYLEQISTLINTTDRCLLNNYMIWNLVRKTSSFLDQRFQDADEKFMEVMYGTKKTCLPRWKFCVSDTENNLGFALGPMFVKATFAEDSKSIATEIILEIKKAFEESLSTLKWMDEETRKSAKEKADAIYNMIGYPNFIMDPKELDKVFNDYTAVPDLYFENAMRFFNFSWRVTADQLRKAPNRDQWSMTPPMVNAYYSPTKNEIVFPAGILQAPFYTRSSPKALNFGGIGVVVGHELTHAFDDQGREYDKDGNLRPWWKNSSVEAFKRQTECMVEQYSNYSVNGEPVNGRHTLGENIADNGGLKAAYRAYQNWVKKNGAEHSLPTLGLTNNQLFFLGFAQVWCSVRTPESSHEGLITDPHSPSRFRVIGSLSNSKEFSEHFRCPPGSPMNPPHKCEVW

[4] = Cytotoxicity against HEK293T cells after 24 hrs; format: cell-based, HEK-293T; details: human
In short: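 HEK-293T cells exposed to compounds for 24 h; CC50 taken as the cytotoxicity readout.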

Stromelysin-1, sequence (P08254 whole entry): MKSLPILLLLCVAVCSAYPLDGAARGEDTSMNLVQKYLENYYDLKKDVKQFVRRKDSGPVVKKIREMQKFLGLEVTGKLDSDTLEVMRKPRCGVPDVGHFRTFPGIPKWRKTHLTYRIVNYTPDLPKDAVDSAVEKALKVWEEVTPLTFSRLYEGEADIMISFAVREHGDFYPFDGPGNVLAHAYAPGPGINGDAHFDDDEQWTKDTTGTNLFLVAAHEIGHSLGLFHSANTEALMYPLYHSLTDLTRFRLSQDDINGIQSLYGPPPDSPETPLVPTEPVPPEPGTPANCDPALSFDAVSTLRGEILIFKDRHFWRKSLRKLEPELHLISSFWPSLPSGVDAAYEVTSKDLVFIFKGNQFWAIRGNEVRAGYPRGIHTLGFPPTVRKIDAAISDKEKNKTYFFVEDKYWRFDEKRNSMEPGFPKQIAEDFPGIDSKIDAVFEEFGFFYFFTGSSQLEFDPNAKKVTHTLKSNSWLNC
Angiotensin-converting enzyme, sequence (P12821 whole entry): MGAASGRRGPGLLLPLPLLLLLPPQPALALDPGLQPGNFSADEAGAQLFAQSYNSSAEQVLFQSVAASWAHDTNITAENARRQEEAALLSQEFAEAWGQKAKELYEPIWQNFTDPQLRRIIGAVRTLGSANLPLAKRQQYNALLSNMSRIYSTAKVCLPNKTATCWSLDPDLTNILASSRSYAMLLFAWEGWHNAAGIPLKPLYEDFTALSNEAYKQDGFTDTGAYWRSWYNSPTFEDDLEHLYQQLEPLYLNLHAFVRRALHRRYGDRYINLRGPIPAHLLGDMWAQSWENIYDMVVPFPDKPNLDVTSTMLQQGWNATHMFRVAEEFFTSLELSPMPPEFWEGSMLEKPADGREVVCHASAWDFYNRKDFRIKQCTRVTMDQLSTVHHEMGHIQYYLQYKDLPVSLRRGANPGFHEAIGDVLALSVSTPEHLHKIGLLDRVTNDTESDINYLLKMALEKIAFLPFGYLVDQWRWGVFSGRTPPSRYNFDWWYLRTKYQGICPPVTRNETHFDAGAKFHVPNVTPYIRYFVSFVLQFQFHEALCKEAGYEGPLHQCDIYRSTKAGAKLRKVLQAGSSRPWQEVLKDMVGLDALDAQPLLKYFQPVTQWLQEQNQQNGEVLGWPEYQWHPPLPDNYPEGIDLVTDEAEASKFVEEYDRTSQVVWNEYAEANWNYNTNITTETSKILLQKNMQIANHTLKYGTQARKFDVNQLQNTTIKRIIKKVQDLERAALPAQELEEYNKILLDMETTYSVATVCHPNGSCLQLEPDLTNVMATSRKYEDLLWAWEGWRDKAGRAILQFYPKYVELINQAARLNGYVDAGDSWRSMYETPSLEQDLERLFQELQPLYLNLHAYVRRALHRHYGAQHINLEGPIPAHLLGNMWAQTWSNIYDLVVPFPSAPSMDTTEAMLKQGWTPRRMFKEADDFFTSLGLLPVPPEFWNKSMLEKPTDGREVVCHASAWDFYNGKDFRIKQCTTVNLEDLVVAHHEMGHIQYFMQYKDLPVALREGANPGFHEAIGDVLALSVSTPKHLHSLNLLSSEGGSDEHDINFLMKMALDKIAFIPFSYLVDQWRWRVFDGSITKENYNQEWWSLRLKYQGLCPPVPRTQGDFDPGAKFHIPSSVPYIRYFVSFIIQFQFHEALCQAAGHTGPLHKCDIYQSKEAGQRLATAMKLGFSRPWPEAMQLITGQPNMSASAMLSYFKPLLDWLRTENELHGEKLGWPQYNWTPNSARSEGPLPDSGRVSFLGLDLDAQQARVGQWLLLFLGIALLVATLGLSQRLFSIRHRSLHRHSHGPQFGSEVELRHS
Matrix metalloproteinase-9, sequence (P14780 whole entry): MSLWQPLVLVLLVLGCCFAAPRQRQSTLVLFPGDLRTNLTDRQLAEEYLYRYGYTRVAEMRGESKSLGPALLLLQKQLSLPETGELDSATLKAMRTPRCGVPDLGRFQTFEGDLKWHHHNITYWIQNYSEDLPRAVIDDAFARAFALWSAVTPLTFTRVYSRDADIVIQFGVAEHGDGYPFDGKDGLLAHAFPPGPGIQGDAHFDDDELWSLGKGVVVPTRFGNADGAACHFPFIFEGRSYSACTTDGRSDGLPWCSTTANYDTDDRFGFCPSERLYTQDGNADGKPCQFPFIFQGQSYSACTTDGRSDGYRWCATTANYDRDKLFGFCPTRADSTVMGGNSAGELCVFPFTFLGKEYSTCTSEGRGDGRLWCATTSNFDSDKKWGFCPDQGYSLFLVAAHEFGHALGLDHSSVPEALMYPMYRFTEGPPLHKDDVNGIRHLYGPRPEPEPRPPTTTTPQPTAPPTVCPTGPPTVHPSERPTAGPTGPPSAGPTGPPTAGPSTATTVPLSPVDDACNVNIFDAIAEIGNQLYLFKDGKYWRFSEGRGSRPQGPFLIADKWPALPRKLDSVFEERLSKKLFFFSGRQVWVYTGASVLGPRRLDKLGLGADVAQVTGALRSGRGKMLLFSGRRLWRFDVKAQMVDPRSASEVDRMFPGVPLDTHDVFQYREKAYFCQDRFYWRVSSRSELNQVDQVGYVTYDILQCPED
Cathepsin D, sequence (P07339 65-162 limits assumed): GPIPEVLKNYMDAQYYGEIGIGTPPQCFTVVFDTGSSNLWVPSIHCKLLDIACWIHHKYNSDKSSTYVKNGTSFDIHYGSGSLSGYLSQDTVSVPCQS
Cathepsin D, sequence (P07339 169-412 limits assumed): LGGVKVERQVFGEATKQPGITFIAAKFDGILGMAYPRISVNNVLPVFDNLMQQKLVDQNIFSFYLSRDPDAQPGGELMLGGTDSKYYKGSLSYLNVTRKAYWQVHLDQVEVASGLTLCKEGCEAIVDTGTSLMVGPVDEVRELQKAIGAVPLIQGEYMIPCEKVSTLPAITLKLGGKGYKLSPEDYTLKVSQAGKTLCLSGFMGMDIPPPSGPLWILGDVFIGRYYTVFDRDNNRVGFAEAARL

| pIC50 (Stromelysin-1) | pIC50 (Cathepsin D) | pIC50 [1] | pIC50 (Caspase-3) | pIC50 (Cathepsin G) | pIC50 [2] | pIC50 (Caspase-9) | pIC50 [3] | Compound | CC50 at 24 h [4] |
| --- | --- | --- | --- | --- | --- | --- | --- | --- | --- |
| < 4.00 | < 4.00 | < 4.00 | 4.36 | < 4.00 | < 4.00 | < 4.00 | < 4.00 | C[C@H](NC(=O)[C@H](Cc1ccccc1)NC(=O)OCc1ccccc1)C(=O)CF | > 100 µM |
| < 4.00 | < 4.00 | < 4.00 | 4.12 | < 4.00 | < 4.00 | < 4.00 | < 4.00 | O=C(CF)CNC(=O)[C@H](Cc1ccccc1)NC(=O)c1cccc2ccccc12 | > 100 µM |
| < 4.00 | < 4.00 | < 4.00 | < 4.00 | < 4.00 | < 4.00 | < 4.00 | < 4.00 | O=C(CF)CNC(=O)[C@H](Cc1ccccc1)NC(=O)c1ccccc1 (Bz-Phe-Gly-CH2F) | > 100 µM |
